“And” between values parts separate entries of the source, which are not always exact repeats. Equal values may be shown once. “Also recorded” adds a separate entry of the source. Read-outs that look alike come from different tables or passages of the source.
What was measured:
[1] = test system: native NMDA receptors expressed by hippocampal interneurons; type: cell-based, mouse
Outline: (§1)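 Transverse 300 μm ventral hippocampal slices were cut from P12–18 C57BL/6J mice. Recording was at 32°C in aCSF with 0.2 mM Mg2+, 20 μM DNQX and 10 μM gabazine, using a Cs-based internal. Visually identified CA1 stratum radiatum/lacunosum moleculare interneurons or CA1 pyramidal neurons were held at +40 mV, with Schaffer collateral stimulation every 30–60 s. Sequence was baseline 5–10 min, 10 μM test compound 10–15 min, then 400 μM DL-APV.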

[2] = test system: native NMDA receptors expressed by hippocampal CA1 pyramidal neurons; type: cell-based, mouse
Outline: as §1

[3] = test system: native NMDA receptors expressed by STN neurons; type: cell-based, mouse
Outline: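 Sagittal 300 μm slices containing STN were cut from P12–18 C57BL/6J mice of either sex. Recording was at 32°C in aCSF with 0.2 mM Mg2+, 20 μM DNQX and 10 μM gabazine, using a Cs-based internal with QX-314, at −40 mV. Internal capsule stimulation was given every 30–60 s during 5–10 min baseline, then 10–15 min vehicle (0.01% DMSO) or 10 μM test compound, then 400 μM DL-APV. Charge transfer was taken as EPSC area.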

[4] = test system: native NMDA receptors expressed by STN neurons; type: cell-based, mouse; details: APV 400 μM superfusion
GluN1/2A [5] = details: read-out: glycine EC50; in the absence of PTC-174; ref Yi et al. 2016; cited from earlier work
GluN1/2A [6] = molecular target: GluN1/2A (Rattus norvegicus, UniProt P35439+Q00959); type: cell-based
Chain of GluN1/2A (Rattus norvegicus, UniProt P35439+Q00959) (Q00959 23-1464, other chains not shown): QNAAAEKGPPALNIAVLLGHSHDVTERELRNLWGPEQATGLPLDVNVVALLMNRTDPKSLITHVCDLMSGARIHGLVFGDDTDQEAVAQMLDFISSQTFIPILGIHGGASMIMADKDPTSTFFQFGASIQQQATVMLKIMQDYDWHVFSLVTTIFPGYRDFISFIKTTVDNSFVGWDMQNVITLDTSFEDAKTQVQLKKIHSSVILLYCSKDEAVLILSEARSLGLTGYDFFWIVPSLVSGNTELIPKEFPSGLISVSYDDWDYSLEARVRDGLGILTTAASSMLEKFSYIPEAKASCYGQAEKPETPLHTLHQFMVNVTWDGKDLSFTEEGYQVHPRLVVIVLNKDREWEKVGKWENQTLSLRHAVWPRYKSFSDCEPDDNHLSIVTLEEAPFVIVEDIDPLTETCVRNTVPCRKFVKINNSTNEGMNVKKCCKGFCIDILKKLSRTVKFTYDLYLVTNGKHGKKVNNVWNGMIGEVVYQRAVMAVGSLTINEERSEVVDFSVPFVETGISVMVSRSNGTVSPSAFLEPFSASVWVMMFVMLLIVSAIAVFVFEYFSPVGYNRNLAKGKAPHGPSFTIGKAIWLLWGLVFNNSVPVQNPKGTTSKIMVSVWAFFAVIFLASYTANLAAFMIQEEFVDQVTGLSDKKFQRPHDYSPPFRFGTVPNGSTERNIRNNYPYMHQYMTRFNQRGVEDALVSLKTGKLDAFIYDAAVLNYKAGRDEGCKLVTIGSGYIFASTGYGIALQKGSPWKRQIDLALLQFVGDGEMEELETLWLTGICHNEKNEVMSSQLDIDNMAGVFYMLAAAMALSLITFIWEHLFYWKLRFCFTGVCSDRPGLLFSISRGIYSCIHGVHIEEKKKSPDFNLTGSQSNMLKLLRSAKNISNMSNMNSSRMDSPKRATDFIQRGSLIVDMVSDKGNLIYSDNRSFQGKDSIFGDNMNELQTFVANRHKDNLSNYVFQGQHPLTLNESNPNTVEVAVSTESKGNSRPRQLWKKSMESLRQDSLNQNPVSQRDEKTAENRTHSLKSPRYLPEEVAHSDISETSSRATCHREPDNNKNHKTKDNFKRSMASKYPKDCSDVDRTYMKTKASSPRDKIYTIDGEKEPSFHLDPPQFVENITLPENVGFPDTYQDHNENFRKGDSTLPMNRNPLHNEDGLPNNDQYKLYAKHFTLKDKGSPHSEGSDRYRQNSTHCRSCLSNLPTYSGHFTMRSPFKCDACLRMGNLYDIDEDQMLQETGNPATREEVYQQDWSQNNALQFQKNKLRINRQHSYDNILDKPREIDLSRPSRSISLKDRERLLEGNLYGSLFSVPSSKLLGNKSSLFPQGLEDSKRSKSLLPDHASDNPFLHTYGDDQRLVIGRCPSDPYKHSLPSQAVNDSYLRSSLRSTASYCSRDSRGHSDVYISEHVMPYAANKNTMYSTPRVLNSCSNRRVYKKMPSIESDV
Outline: (§2)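 Rat GluN1 with GluN2A or GluN2B was expressed from cRNA in Xenopus oocytes. Oocytes were used 2–4 days later and preinjected with 50 mM BAPTA 10–30 min before recording. Two-electrode voltage clamp was at −40 mV and 21–23°C in Ba2+-containing solution, pH 7.4. […] Responses as % of agonist alone were Hill-fitted for EC50, nH and maximal modulation. At least 4 oocytes from ≥2 frogs were used.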

[7] = test system: kainate (GluK1–2) receptors; type: cell-based; details: 10 μM PTC-174; activated by 100 μM glutamate; concanavalin A pre-incubation
Outline: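 Oocytes expressing GluK1 or GluK2 were incubated 10 min in 1 mg/ml concanavalin A in recording solution. They were then clamped at −40 mV at 21–23°C in Ba2+-containing solution, pH 7.4. […] Responses were normalized to control without test compound, from 5–8 oocytes.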

[8] = molecular target: GluN1/2AC1/2CC2-NK (triheteromeric GluN1/2A/2C) (Rattus norvegicus, UniProt P35439+Q00959+Q00961, N612K); type: cell-based; details: Hill slope; in the presence of 1 mM Mg2+
GluN1/2C [9] = molecular target: T1, GluN1/2C (Rattus norvegicus, UniProt P35439+Q00961); type: cell-based
T1 sequence (Q00961 20-1237, other chains not shown): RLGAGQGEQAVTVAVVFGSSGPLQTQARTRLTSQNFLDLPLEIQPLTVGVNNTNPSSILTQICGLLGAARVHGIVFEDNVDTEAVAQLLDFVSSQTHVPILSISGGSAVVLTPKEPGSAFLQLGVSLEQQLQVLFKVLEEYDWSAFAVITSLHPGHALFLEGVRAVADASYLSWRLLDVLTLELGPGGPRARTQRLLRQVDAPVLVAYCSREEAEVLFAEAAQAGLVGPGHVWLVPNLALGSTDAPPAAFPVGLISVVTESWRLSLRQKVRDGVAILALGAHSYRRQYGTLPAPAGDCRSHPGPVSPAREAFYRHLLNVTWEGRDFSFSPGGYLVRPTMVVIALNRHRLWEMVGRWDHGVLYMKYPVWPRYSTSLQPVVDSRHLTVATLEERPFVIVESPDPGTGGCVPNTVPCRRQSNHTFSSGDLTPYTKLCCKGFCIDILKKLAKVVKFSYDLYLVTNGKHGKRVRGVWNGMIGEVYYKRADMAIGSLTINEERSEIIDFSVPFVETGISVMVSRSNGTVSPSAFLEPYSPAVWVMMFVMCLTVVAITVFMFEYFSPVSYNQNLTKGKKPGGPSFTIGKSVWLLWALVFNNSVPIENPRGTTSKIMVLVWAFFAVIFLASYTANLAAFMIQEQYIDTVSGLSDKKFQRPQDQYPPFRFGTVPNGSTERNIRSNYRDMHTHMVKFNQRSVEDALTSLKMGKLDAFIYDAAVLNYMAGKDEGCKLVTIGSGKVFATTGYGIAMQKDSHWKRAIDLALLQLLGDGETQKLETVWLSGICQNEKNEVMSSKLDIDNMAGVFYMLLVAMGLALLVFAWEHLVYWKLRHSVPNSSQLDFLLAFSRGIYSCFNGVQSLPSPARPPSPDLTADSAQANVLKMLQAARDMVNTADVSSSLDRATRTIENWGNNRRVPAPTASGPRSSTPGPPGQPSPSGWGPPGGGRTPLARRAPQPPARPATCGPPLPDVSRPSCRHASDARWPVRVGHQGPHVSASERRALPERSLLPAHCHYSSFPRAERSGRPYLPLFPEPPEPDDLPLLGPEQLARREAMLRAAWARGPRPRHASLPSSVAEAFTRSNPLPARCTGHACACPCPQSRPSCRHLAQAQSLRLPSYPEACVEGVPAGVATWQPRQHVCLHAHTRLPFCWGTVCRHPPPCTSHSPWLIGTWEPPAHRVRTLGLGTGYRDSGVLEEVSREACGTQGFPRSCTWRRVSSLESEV

GluN1/2C [10] = molecular target: T1, GluN1/2C; experiment: Fast-application whole-cell patch-clamp electrophysiology, HEK293 cells; type: cell-based; details: 10 μM PTC-174 continuous; 3–5 ms 1 mM glutamate; 10 μM glycine
Outline: (§3)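 HEK293 cells on poly-D-lysine coverslips in DMEM with 10% dialyzed FBS were calcium-phosphate transfected with GFP, GluN1 and GluN2 cDNAs (1:1:1), with 200 μM D,L-APV and 200 μM 7-chlorokynurenic acid in the medium. About 24 h later, whole-cell recordings were made at 20°C and −60 mV on lifted cells using piezo-driven theta-glass exchange. Cells were accepted at <1000 pA and <10 MΩ series resistance.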

[11] = molecular target: GluN1/2AC1/2BC2 (triheteromeric GluN1/2A/2B) (Rattus norvegicus, UniProt P35439+Q00959+Q00960); type: cell-based
Chain of GluN1/2AC1/2BC2 (triheteromeric GluN1/2A/2B) (Q00959 23-1464, other chains not shown): as the sequence (Q00959 23-1464, other chains not shown) above

[12] = molecular target: GluN1/2BC1/2DC2 (triheteromeric GluN1/2B/2D) (Rattus norvegicus, UniProt P35439+Q00960+Q62645); type: cell-based; details: Hill slope of PTC-174 concentration-response
[13] = CNS exposure after systemic administration; type: in vivo; details: no data shown
GluN1/2D [14] = molecular target: T2, GluN1/2D (Rattus norvegicus, UniProt P35439+Q62645); experiment: Fast-application whole-cell patch-clamp electrophysiology, HEK293 cells; type: cell-based; details: 10 μM glycine
Outline: as §3

GluN1/2B = GluN1/2B (Rattus norvegicus, UniProt P35439+Q00960); type: cell-based
Outline: as §2

AMPA (GluA1–4) receptors = experiment: Two-electrode voltage-clamp electrophysiology, selectivity over AMPA receptors; type: cell-based; details: 10 μM PTC-174; activated by 30 μM kainate
Outline: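 GluA1–4 AMPA receptors were expressed from cRNA in Xenopus oocytes. Two-electrode voltage clamp was at −40 mV and 21–23°C in Ba2+-containing solution, pH 7.4. Currents were evoked by 30 μM kainate with and without 10 μM test compound (DMSO <0.1%). Responses were normalized to control without test compound, from 5–8 oocytes.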

GluN1/2CC1/2CC2-NK = GluN1/2CC1/2CC2-NK (Rattus norvegicus, UniProt P35439+Q00961, N612K); type: cell-based; details: for EC50: EC50, 100 μM glutamate + 50 μM glycine; for nH: Hill slope
Chain of GluN1/2CC1/2CC2-NK (Q00961 20-836 N612K, other chains not shown): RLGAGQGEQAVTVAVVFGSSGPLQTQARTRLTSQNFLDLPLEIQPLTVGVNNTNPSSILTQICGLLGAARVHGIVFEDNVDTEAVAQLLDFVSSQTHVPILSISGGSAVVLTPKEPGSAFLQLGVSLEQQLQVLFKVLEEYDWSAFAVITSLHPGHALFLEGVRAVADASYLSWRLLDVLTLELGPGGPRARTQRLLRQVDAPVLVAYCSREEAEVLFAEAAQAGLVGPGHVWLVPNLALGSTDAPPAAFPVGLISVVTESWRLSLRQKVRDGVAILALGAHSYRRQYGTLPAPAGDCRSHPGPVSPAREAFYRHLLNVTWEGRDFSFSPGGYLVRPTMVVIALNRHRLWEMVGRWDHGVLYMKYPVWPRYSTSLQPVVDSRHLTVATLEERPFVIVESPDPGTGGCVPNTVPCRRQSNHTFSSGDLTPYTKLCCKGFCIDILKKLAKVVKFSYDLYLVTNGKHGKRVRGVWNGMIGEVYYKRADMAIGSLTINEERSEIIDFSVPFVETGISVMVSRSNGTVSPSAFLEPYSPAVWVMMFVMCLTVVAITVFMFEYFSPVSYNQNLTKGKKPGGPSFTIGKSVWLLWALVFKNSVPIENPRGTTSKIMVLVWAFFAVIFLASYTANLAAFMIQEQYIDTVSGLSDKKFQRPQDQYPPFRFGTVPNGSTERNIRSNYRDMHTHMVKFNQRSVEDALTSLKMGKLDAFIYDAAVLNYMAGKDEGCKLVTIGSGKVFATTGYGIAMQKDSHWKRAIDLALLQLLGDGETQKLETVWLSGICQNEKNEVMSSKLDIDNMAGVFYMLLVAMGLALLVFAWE

GluN1/2D [15] = molecular target: T2, GluN1/2D; type: cell-based; details: for Increase in glutamate potency / Increase in glycine potency: 10 μM modulator; for Increase in glutamate potency: 50 μM glycine; for Increase in glycine potency: 100 μM glutamate; for Increase in potencies of co-agonists glutamate and glycine: summary statement
[16] = test system: hippocampal CA1 pyramidal neurons; details: ref Perszyk et al., 2016; cited from earlier work
hippocampal interneurons = details: ref Perszyk et al., 2016; cited from earlier work
[17] = test system: NMDA receptor-mediated responses of STN neurons; details: ref Swanger et al., 2015; cited from earlier work
recombinant GluN1/2A/2C = details: ref Bhattacharya et al., 2018; cited from earlier work
[18] = 10 μM PTC-174, 10 μM glutamate + 1 μM glycine
[19] = Hill slope of PTC-174 concentration-response
[20] = 100 μM glutamate + 50 μM glycine
[21] = relative to the response activated by glutamate + glycine + PTC-174
[22] = control (no modulator), continuous 50 μM glycine

## NC(CCCP(=O)(O)O)C(=O)O (stereo not drawn) [APV, 2-Amino-5-phosphonovalerate, reference compound]
[1]; APV 400 μM superfusion
  Effect on NMDA receptor-mediated EPSCs: completely blocked the NMDA receptor-mediated EPSCs
[2]; APV 400 μM superfusion
  Effect on NMDA receptor-mediated EPSCs: completely blocked the NMDA receptor-mediated EPSCs
[3]; APV 400 μM superfusion
  Effect on NMDA receptor-mediated EPSCs: completely blocked the NMDA receptor-mediated EPSCs
[4]
  Effect on NMDA-evoked current: eliminated; also recorded: completely blocked the response to NMDA

## NCC(=O)O [glycine]
GluN1/2A [5]
  EC50: 1.1 µM

## CC(C)(C)c1ccc(-c2nc3n(c(=O)c2C#N)CCCS3)cn1 [PTC-174, 8-(6-(tert-butyl)pyridin-3-yl)-6-oxo-3,4-dihydro-2H,6H-pyrimido[2,1-b][1,3]thiazine-7-carbonitrile]
[1]; 10 μM PTC-174, +40 mV, baseline 113.7 ± 27.2
  τfast: 147.3 ± 46.5 ms
[1]; 10 μM PTC-174, +40 mV, baseline 132.6 ± 20.1
  Peak amplitude: 157 ± 23 pA and 156.6 ± 23.3 pA
[1]; 10 μM PTC-174, +40 mV, baseline 191.6 ± 6.6
  τw (weighted EPSC decay time constant): 292.0 ± 41.8 ms
[1]; 10 μM PTC-174, +40 mV, baseline 321.4 ± 36.0
  τslow: 522.4 ± 154.9 ms
GluN1/2A [6]; [18]
  Potentiation of responses at low glycine: 1.6 fold
GluN1/2A [6]; 100 μM glutamate + 50 μM glycine, control = response without PTC-174, inhibition
  Maximal modulation (% control): 39 ± 4 % control
GluN1/2A [6]; [19]
  nH: −1.1
GluN1/2A [6]; maximal glutamate plus glycine
  Effect on current responses (in words): concentration-dependent partial inhibition; also recorded: partial antagonist
[7]
  Effect on current responses: did not affect current responses
[8]
  nH: 1.2
GluN1/2C [9]; [18]
  Potentiation of responses at low glycine: ~ 10 fold
GluN1/2C [9]; 10 μM modulator, 100 μM glutamate
  Increase in glycine potency: 4.7 fold
GluN1/2C [9]; [20]
  Maximal modulation (% control): 1095 ± 29 % control
GluN1/2C [9]; [19]
  nH: 1.2
GluN1/2C [9]; maximal glutamate plus glycine
  Maximal potentiation of current responses: > 10 fold
GluN1/2C [9]; [21]
  Current response to glutamate only + PTC-174: 1.5% ± 0.1
  Current response to glycine only + PTC-174: 4.0% ± 0.9
GluN1/2C [9]; summary statement
  Increase in potencies of co-agonists glutamate and glycine: 2- to 5 fold
GluN1/2C [10]
  Enhancement of peak responses: 3.7 fold
[11]
  EC50: 19.7 ± 1.5 µM
[11]; [19]
  nH: −1.0
[11]; maximal glutamate plus glycine
  Effect on current responses (in words): partial inhibition; also recorded: partial antagonist
[2]; 10 μM PTC-174, +40 mV, baseline 56.0 ± 3.3
  τfast: 64.3 ± 9.3 ms
[2]; 10 μM PTC-174, +40 mV, baseline 150.1 ± 10.0
  τw (weighted EPSC decay time constant): 187.3 ± 20.0 ms
[2]; 10 μM PTC-174, +40 mV, baseline 382.5 ± 38.8
  τslow: 416.1 ± 36.9 ms
[12]
  nH: 1.0
[3]; 10 μM PTC-174, −40 mV, baseline 12.9 ± 1.4
  Charge transfer: 15.9 ± 2.4 pA·S
[3]; 10 μM PTC-174, −40 mV, baseline 49.6 ± 5.5
  τfast: 69.3 ± 10.1 ms
[3]; 10 μM PTC-174, −40 mV, baseline 111.0 ± 7.1
  τw (weighted EPSC decay time constant): 166.7 ± 21.3 ms and 166.7 ± 2.1 ms
[3]; 10 μM PTC-174, −40 mV, baseline 226.2 ± 21.8
  τslow: 397.7 ± 131.5 ms
[13]
  CNS exposure: readily achieves CNS exposure after systemic administration
GluN1/2D [14]; 10 μM PTC-174 continuous, 3–5 ms 1 mM glutamate
  Enhancement of peak responses: 5.3 fold
GluN1/2D [14]; 10 μM PTC-174 present before and during 1 mM glutamate exposure
  Potentiation of response to 2 second glutamate application: 6.3 fold
GluN1/2B; [18]
  Potentiation of responses at low glycine: 1.8 fold
GluN1/2B; [20]
  Maximal modulation (% control): 180 ± 4 % control
GluN1/2B; [19]
  nH: 1.3
GluN1/2B; maximal glutamate plus glycine
  Maximal potentiation of current responses: 1.8 fold
AMPA (GluA1–4) receptors
  Effect on current responses: did not affect current responses
GluN1/2CC1/2CC2-NK; in the presence of 1 mM Mg2+
  EC50: 4.5 ± 0.2 µM
  nH: 1.2
GluN1/2CC1/2CC2-NK; without Mg2+
  EC50: 5 ± 0.5 µM
  nH: 1.4
GluN1/2D [15]; [18]
  Potentiation of responses at low glycine: ~ 10 fold
GluN1/2D [15]
  Increase in glutamate potency: 2.5 fold
  Increase in glycine potency: 4.8 fold
  Increase in potencies of co-agonists glutamate and glycine: 2- to 5 fold
GluN1/2D [15]; [20]
  Maximal modulation (% control): 1265 ± 67 % control
GluN1/2D [15]; [19]
  nH: 1.2
GluN1/2D [15]; maximal glutamate plus glycine
  Maximal potentiation of current responses: > 10 fold and 13 fold

## COc1ccc(OCC2c3cc(OC)c(OC)cc3CCN2C(=O)c2cccc(Cl)c2)cc1 (single isomer, unassigned; (+)) [(+)-CIQ, (3-Chlorophenyl){6,7-dimethoxy-1-[(4-methoxyphenoxy)methyl]-3,4-dihydro-2(1H)-isoquinolinyl}methanone]
[16]
  Effect on NMDA receptor-mediated EPSCs: no effect on NMDA receptor-mediated EPSCs
Hippocampal interneurons
  Effect on EPSC decay time: did not affect the EPSC decay time
[17]
  Effect on NMDA receptor-mediated responses of STN neurons: potentiate
Recombinant GluN1/2A/2C
  Efficacy relative to GluN1/2C: nearly as efficacious at recombinant GluN1/2A/2C as at GluN1/2C
GluN1/2D [15]
  Increase in glutamate potency: no effect on glutamate potency
  Increase in glycine potency: no significant effect on glycine potency
  Increase in potencies of co-agonists glutamate and glycine: no effect on agonist potencies

## N[C@@H](CCC(=O)O)C(=O)O [glutamate, reference compound]
GluN1/2C [9]; [22]
  nH (glutamate): 1.3
GluN1/2D [15]; [22]
  nH (glutamate): 1.7 and 1.5
